Source: PubChem
ATG4B inhibitor = inhibitors of human ATG4B cysteine protease. Q9Y4P1. ATG4B cleavage of LC3-PLA2, NBD-HPC fluorescence, 1 h. inhibition, % at 8.33 µM. 0.51% of 340,000 active; in the data active means inhibition above about 40%
Target sequence (Q9Y4P1 whole entry, looked up): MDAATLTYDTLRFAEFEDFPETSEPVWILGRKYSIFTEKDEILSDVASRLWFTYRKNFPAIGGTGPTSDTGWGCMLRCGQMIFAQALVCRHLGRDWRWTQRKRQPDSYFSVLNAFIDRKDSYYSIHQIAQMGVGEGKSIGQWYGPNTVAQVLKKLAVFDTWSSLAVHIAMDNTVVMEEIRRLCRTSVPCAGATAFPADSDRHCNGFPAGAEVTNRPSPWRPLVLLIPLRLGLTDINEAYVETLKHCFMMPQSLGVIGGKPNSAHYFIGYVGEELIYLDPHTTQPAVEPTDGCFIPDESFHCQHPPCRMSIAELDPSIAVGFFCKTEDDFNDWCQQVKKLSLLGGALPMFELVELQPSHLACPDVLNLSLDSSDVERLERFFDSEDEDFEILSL
ABCB6 inh 2 = human ABCB6 transporter inhibition; fluorescence ratio to DMSO, % at 10 µM; 0.19% of 360,000 active; K562-ABCB6 porphyrin accumulation, flow cytometry, 1 h; stronger effect = lower value; Q9NP58;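 active means fluorescence ratio to DMSO below 75%, the collection mean minus 3 SD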;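 further: signal is porphyrin accumulated inside mitochondria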
NRP1-CendR mod = modulators of CendR peptide binding to human neuropilin-1 | O14786 | FAM-RPARPAR peptide binding to NRP-1, fluorescence polarization | inhibition, % at 25 µM | 0.85% of 360,000 active | AID 602438;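 active means inhibition or corrected inhibition above about 18%, plus a signal ratio from 0.5 to 1.5, limit read from the data, passing the limit was not always enough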
Arr AP2 block = blocks beta-arrestin peptide binding to AP2 adaptin; FITC-arrestin peptide / GST-AP2 beads, flow cytometry; AP2 beta2 appendage carries R879A mutation; 0.31% of 340,000 active; inhibition, % at 10 µM;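 active means inhibition above a set limit, near 3 SD of compounds lacking own fluorescence, cut at about 54% in these data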
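System: GST-AP2 R879A bound to glutathione beads, E. coli-expressed. Also added: 50 nM FITC-arrestin peptide. Schedule: compound with beads 12 min RT, then probe 1 h RT. Signal: bead flow cytometry, FITC channel. Read-out basis: percent response.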
Granule exo inh = blocks lytic granule exocytosis | TALL-104 LAMP-1 surface exposure, flow cytometry; cells stimulated with thapsigargin and PMA | inhibition, % at 10 µM | 0.66% of 360,000 active | AID 651702;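 active means inhibition above about 55%, limit read from the data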
Myeloid diff 2 = promotes myeloid progenitor differentiation; ER-HoxA9 myeloid progenitors, lysozyme-GFP differentiation, flow cytometry; calls only at 10 µM; 1% of 360,000 active; AID 624256;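 active means normalized GFP-positive differentiation at or above the plate's own cutoff, the solvent-only control mean plus 3 SD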;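 further: cells exposed to compound for four days before flow analysis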
Myeloid diff = compounds promoting myeloid differentiation; shares compounds with Myeloid diff 2; ER-HoxA9 myeloid progenitors, GFP/Mac1 double-positive flow; calls only; 2% of 2,300 active; AID 651706;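 active means share of green or green-and-red cells above 9 and 9% in run 1 or 4 and 3% in run 2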
GFP autofluor = counter-screen for myeloid differentiation promoters: compound fluorescence. shares compounds with Myeloid diff 2. ER-HoxA9 myeloid progenitors, no estrogen, GFP autofluorescence flow cytometry; vehicle wells 0%, positive control 100%. fluorescence response, % (no concentration beside the values). 7.4% of 2,300 active;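 active means over 5% cells positive for green fluorescent reporter, or over 2% positive for both it and APC stain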
Calls only; . = inactive; ? = inconclusive; / = no result given; + = active, no number. An excerpt weighted towards active compounds, which were near 3.3% of everything screened.

SMILES | ATG4B inhibitor | ABCB6 inh 2 | NRP1-CendR mod | Arr AP2 block | Granule exo inh | Myeloid diff 2 | Myeloid diff | GFP autofluor
COc1ccc(S(=O)(=O)N2CCSC2C)cc1C (centres undefined) | . | . | . | . | . | . | / | /
CCCSc1nc(C)c2cc(C)cc(C)c2n1 | . | . | . | . | . | + | . | .
CC(=O)c1c(C)[nH]c(C(=O)NNC(=O)COc2cc(C)ccc2C(C)C)c1C | . | . | . | . | . | . | . | .
COc1ccccc1/C=C/C1(C(=O)NC2CCCC2)CC(=O)N1c1ccccc1 (centres undefined) | . | . | . | . | . | + | . | .
COc1ccc(-n2nc3ccc(N)cc3n2)cc1Cl | . | . | . | . | . | . | . | .
CCOC(=O)C1=C(C(=O)OCC)N(CC)CCC1=O | . | . | . | . | . | . | / | /
CC(=O)Nc1ccc(NC(=O)c2ccc([N+](=O)[O-])cc2Cl)cc1 | . | . | . | . | . | . | / | /
O=C(O)C1CCCC2CN3CCc4c([nH]c5ccccc45)C3C(O)C21 (centres undefined) | . | . | . | . | . | . | . | .
O=C1CCC/C=C/C[C@@H](CC(=O)N(CCO)Cc2ccccc2)C(=O)NC[C@@H](c2ccccc2)O1 | . | . | . | . | . | . | . | .
NNC(=O)[C@@H]1C[C@@H]1c1ccccc1 | . | . | . | . | . | . | / | /
CN1CCN(C(=S)C(=O)Nc2ccc(Br)cc2)CC1 | . | . | . | . | . | . | / | /
Cc1ccccc1NC(=S)Nc1ccccn1 | . | . | . | . | . | . | . | .
O=C(CCc1nc2ccccc2[nH]c1=O)OCC(=O)N1CCc2ccccc21 | . | . | . | . | . | . | . | .
CNC(=O)c1c(NC(=O)c2ccc(S(=O)(=O)N3CCCc4ccccc43)cc2)sc2c1CCN(C)C2 | . | . | . | . | . | + | + | .
O=C(Cc1cccs1)Nc1ccc(-c2nnc(-c3ccccc3)o2)cc1 | . | . | . | . | . | . | / | /
COc1ccc(Cl)cc1CC1(C)C(=O)Nc2ccc(-c3ccccc3OC)cc21 (centres undefined) | / | . | . | / | . | + | . | .
COc1ccc(S(=O)(=O)N[C@@H](Cc2ccc(Cl)cc2)C(=O)N2CC[C@@]3(O)CCCC[C@H]3C2)cc1 | . | . | . | . | . | . | . | .
CN(CC(=O)Nc1ccc(Cl)c(C(F)(F)F)c1)C(=O)c1cccc(N2C(=O)CCC2=O)c1 | . | . | . | . | . | . | / | /
CC1(C)Cn2c(nnc2-c2cccc(O)c2)S1 | . | . | . | . | . | + | . | .
O=C(Nc1ccccc1NS(=O)(=O)c1ccc(F)cc1)C1CCC1 | . | . | . | . | . | . | / | /
CCOc1ncccc1C(=O)Nc1cccc(-c2nnc3n2CCCCC3)c1 | . | . | . | . | . | . | / | /
O=[N+]([O-])c1cccc(S(=O)(=O)NCCCn2ccnc2)c1 | . | . | . | . | . | . | / | /
COc1cc(NC(=O)CN2CCC(C(N)=O)(N3CCCCC3)CC2)c(OC)cc1Cl | . | . | . | . | . | . | / | /
COc1ccc(OC)c(N(CC(=O)O)S(=O)(=O)c2ccc(OC)c(OC)c2)c1 | . | . | . | . | . | + | . | .
CCOc1ccc(NC2=CC(=O)C(=O)c3ccccc32)cc1 | . | . | . | . | . | ? | / | /
SMILES | ATG4B inhibitor | ABCB6 inh 2 | NRP1-CendR mod | Arr AP2 block | Granule exo inh | Myeloid diff 2 | Myeloid diff | GFP autofluor
C=CCNC(=O)c1ccccc1NC(=O)c1ccccc1 | . | . | . | . | . | . | . | .
Cc1c(C(=O)OCC(=O)NCCc2ccc(S(N)(=O)=O)cc2)oc2ccccc12 | . | . | . | . | . | . | / | /
Cc1nn(-c2ccccc2)c(N2CCCC2)c1/C=N/NC(=S)Nc1ccccc1F | . | . | . | . | . | + | + | .
CCCN1CCc2c(sc(NC(=O)c3ccc(S(=O)(=O)N(C)c4ccccc4)cc3)c2C(=O)NC)C1 | . | . | . | . | . | + | . | .
Cc1ccc2c(CN3CCC(C(N)=O)CC3)cc(=O)oc2c1C | . | . | . | . | . | . | / | /
COc1ccc(CC2SC(N)=NC2=O)cc1 (centres undefined) | . | . | . | . | . | . | / | /
COc1ccccc1CCn1cnc(-c2ccc(OC)c(OC)c2)c1C(C)C | / | . | . | / | . | . | . | .
O=C(CC(c1ccc(F)cc1)c1ccco1)N1CCCC1 (centres undefined) | . | . | . | . | . | . | / | /
CN(C(=O)c1cc2sccc2n1C)C1CCCCC1 | . | . | . | . | . | + | . | .
COc1ccccc1CN(Cc1nc2ccccc2c(=O)[nH]1)C(=O)Nc1ccccc1C | . | . | . | . | . | . | / | /
COc1cc(CCNc2ccc3nnc(-c4ccccc4)n3n2)cc(OC)c1OC | . | . | . | . | . | . | / | /
Cn1c(CNS(=O)(=O)c2ccc(Cl)cc2)cc(=O)n(C)c1=O | . | . | . | . | . | . | / | /
O=C(Nc1cccc(S(=O)(=O)N2CCCCCC2)c1)C1CCC1 | . | . | . | . | . | . | . | .
O=C(CN1C(=O)C2CCCCC2C1=O)N1CCN(c2ccc(F)cc2)CC1 (centres undefined) | . | . | . | . | . | + | . | .
Cc1cc(NC(=O)CSc2n[nH]c(=O)[nH]c2=O)ccc1Br | . | . | . | . | . | . | / | /
Cc1oc(-c2ccccc2F)nc1CS(=O)(=O)CC(=O)NCCN(C)C1CCCCC1 | . | . | . | . | . | . | . | .
CC(=O)N1c2ccc(S(=O)(=O)N3CCCC3C(=O)NCc3ccc(Cl)cc3)cc2CC1C (centres undefined) | . | . | . | . | . | ? | / | /
COc1ccc(O)c(-c2cc(-c3ccccc3[N+](=O)[O-])[nH]n2)c1 | . | . | . | . | . | . | / | /
Cc1nc(C(Cl)(Cl)Cl)nc2[nH]ccc(=O)c12 | . | . | . | . | . | . | / | /
CCc1c(-c2ccccc2F)ncn1Cc1cccc(-c2ccccc2)c1 | / | / | . | / | . | . | . | .
